The text below walks through data of PubChem BioAssay AID617 (SRMLSC, 2007).

The test system of the assay is E. coli BW25113 ΔtolC growth inhibition, OD615. Nature of the assay: growth inhibitors of E. coli tolC mutant, dose response, strain BW25113 ΔtolC::kan (AID 617). The method, boiled down:
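Material: E. coli BW25113 ΔtolC::kan bacteria; input: inoculum from 1:1000-diluted 1.5 h subculture; medium: kanamycin-containing LB broth, 50 µg/mL; dosing: compounds in serially diluted dose-response series; incubation: 20 h exposure at 37 °C; measured by: absorbance at 615 nm; control set: chloramphenicol control, 30 µM final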
A word on the IC50: it is the point on the concentration scale where inhibition reaches its midpoint. Take `Cc1cccn2c(=O)c3cc(C(=O)NCc4ccco4)c(=N)n(CCc4ccccc4)c3nc12`: the IC50 was 43.1 µM.
With `CCN(CCCNC(=O)c1[nH]c(C)c(C(C)=O)c1C)c1cccc(C)c1` the figure was 8.23 µM.
As to `c1csc(-c2noc(COc3ccc4c(c3)CCCC4)n2)c1`, the IC50 was 18.4 µM.
With `CCOC(=O)c1c(C)[nH]c(C)c1C(=O)Cn1nnc(-c2ccccc2C)n1` the figure was 5.44 µM; with `N#Cc1cn(Cc2cccc(Cl)c2)c2ccccc12`, 7.45 µM.
Consider `CCOC(=O)C1CCN(c2ncnc3c2oc2ccc(Br)cc23)CC1`, for which the IC50 is 12.8 µM.
On to `Cc1cc(SCC#N)n2nc(C)c(-c3ccccc3)c2n1`, for which the IC50 was 48.5 µM.
Regarding `COc1c(C)cc(Br)cc1C(=O)Nc1cccc(NC(=O)c2ccco2)c1`, the 50% inhibitory concentration (IC50) is 7.48 µM.
With `CCCn1c(CN(Cc2ccccc2)Cc2ccccc2)nc2c1c(=O)n(C)c(=O)n2C` the figure was 7.19 µM; with `O=C(CCSc1nc(-c2ccco2)cc(C(F)(F)F)n1)N1CCCc2ccccc21`, 9.2 µM; with `CN(C)C1(c2nnnn2CCOC(=O)Nc2ccc(Cl)cc2)CCCCC1`, 8.24 µM.
With `CCCOC(=O)c1ccc(Oc2cn[nH]c2-c2ccc(OCC)cc2O)cc1` the figure was 13.6 µM; with `CSc1nc2ccc(NS(=O)(=O)c3ccc(Cl)s3)cc2s1`, 0.72 µM.
For `c1ccc(CN2CCN(c3nc(-c4ccccc4)nc(-n4ccnc4)n3)CC2)cc1`, the half-maximal inhibitory concentration (IC50) is 6.13 µM.
With `Cc1cc(-c2nnc3n2N=C(c2ccc(-c4ccccc4)cc2)CS3)n[nH]1` the figure was 9.55 µM; with `Clc1cccc(NCc2nnc(SCc3ccccc3)o2)c1`, 9.57 µM.
Regarding `O=C(Nc1ccc2c(c1)CCC2)C1COc2ccccc2O1` (stereo not given), the concentration for half-maximal inhibition (IC50) is 12.2 µM.
Consider `OC(COc1ccc2ccccc2c1Br)Cn1ccnc1` (stereo not given), for which the 50% inhibitory concentration (IC50) is 7.54 µM.
With `Cc1cc(C)c(C#N)c(SCC(=O)OC2CCCCC2)n1` the figure was 19.1 µM; with `CCOc1ccccc1C(=O)NC(C(=O)OCC(=O)Nc1nnc(-c2ccccc2)o1)C(C)C` (stereo not given), 7.68 µM; with `O=S(=O)(NC1CCCC1)c1ccc(S(=O)(=O)N(Cc2cccs2)CC2CCCO2)cc1` (stereo not given), 21 µM.
With `COc1ccccc1N1CCN(C(=O)c2cc(-c3cccc(Cl)c3)on2)CC1` the figure was 12.9 µM; with `O=S(=O)(Nc1ccc(S(=O)(=O)N2CCCCC2)cc1)c1ccc(Br)s1`, 4.39 µM; with `O=C(NCC1CCCO1)c1sc(=S)n2c1[nH]c(=O)c1ccc(C(=O)N3CCCCC3)cc12` (stereo not given), 16.4 µM.
Regarding `O=C(COc1ccc2ccccc2c1Br)N1CCN(c2ccccn2)CC1`, the half-maximal inhibitory concentration (IC50) was 10.5 µM.
With `C(=C\c1ccccc1)/CN1CCN(c2ncnc3c2oc2ccccc23)CC1` the figure was 10.2 µM; with `C=CCn1c(NC(C)c2cc(Cl)ccc2O)nc2ccccc21` (stereo not given), 6.8 µM.
Under `Cc1cc(C)c(O)c(-c2cc(C(=O)Nc3ccc(S(=O)(=O)N4CCOCC4)cc3)[nH]n2)c1` stands 6.03 µM; under `O=C(Nc1nc(SCc2ccc(F)cc2)ns1)c1ccco1`, 4.2 µM.
Under `CC(C)N(Cc1nc(-c2ccc(Cl)cc2)no1)C(=O)c1cccs1` stands 18.9 µM; under `CCOc1ccc(Nc2cc(C)nc(-n3nc(C)cc3C)n2)cc1`, 4.19 µM.
`CCc1nnc(NC(=O)c2cccc(C(=O)Nc3nnc(CC)s3)n2)s1`: the IC50 is 2.16 µM.
Regarding `COC(=O)C1=C(N)Oc2cc(C)n(Cc3ccco3)c(=O)c2C1c1cccc(Cl)c1` (stereo not given), the half-maximal inhibitory concentration (IC50) was 26.5 µM.
`COc1ccc(-c2nnc(NC(=O)c3ccc(S(=O)(=O)N4COCC4(C)C)cc3)o2)cc1`: the IC50 is 0.52 µM.
Take `COC(=O)c1sc(N2C(=O)C(O)=C(C(=O)c3ccc(C)o3)C2c2ccc(F)cc2)nc1C` (stereo not given): the concentration for half-maximal inhibition (IC50) was 15.6 µM.
In the case of `COCc1nnc(NC(=O)c2ccc(S(=O)(=O)N(C)C3CCCCC3)cc2)o1`, the IC50 was 4.09 µM.
On to `O=C(Nc1nccs1)C(NS(=O)(=O)c1ccc(Br)s1)c1ccccc1` (stereo not given), for which the IC50 was 12.8 µM.
Under `O=C(CSc1nnc2scc(-c3ccccc3)n12)Nc1nsc(-c2ccccc2)n1` stands 13.1 µM; under `CCOC(=O)c1ccccc1NC(=O)C(C)Oc1ccccc1` (stereo not given), 30.3 µM.
With `COc1ccc(S(=O)(=O)Nc2ccccc2C(=O)NCc2ccco2)cc1Br` the figure was 9.63 µM.
On to `COc1cccc(NC(=O)Nc2nnc(N3CCCCC3C)s2)c1` (stereo not given), for which the IC50 is 8.43 µM.
With `COc1ccccc1N1CCN(C(=O)COc2ccc(C)cc2Br)CC1` the figure was 25.9 µM; with `CCSc1oc(-c2ccccc2)nc1S(=O)(=O)c1ccccc1`, 11.1 µM; with `CSc1nc(-c2ccccc2)nc(N2CCCC2)c1C(C)=O`, 12.7 µM.
Under `Cc1cc(N2CCN(C(c3ccccc3)c3ccccc3)CC2)n2ncnc2n1` stands 26.6 µM; under `Cc1cc(N2C3CCC2CC(O)(c2ccc(F)cc2)C3)nc(-c2ccccc2)n1` (stereo not given), 7.11 µM.
With `CCn1cc(C(=O)O)c(=O)c2cc(OC)ccc21` the figure was 9.67 µM; with `CC1CCCCN1S(=O)(=O)c1ccc(C(=O)Nc2nnc(-c3cccs3)o2)cc1` (stereo not given), 0.24 µM; with `CN(c1cccc(NC(=O)Nc2cccc(Cl)c2)c1)S(C)(=O)=O`, 12.7 µM.
As for `Cc1cccc(-n2ncc3c(N4CCC(C)CC4)ncnc32)c1`, the IC50 is 13 µM.
Consider `COc1ccc(-c2nc3oc4cc(OC)ccc4c(=O)c3c(=O)n2Cc2ccco2)cc1`, for which the half-inhibitory concentration (IC50) is 2.33 µM.
Under `CCc1c(C(=O)Nc2ncn(Cc3cccc(C)c3)n2)csc1C` stands 29.1 µM.
Consider `Cc1ccc(C(C(=O)NC2CCCC2)N(Cc2cccs2)C(=O)CNC(=O)c2cccs2)o1` (stereo not given), for which the IC50 was 22.3 µM.
With `CC(C)(C)c1ccc(C(=O)CCCSC2=C(C#N)C(c3ccco3)C3=C(CCCC3=O)N2)cc1` (stereo not given) the figure was 1.77 µM.
For the compound `Cc1cccc2cc(C(c3nnnn3CC3CCCO3)N3CCc4ccccc4C3)c(=O)[nH]c12` (stereo not given), the concentration for half-maximal inhibition (IC50) is 35.4 µM.
With `CC(C)OCCCNc1ncnc2c1[nH]c1ccc(F)cc12`, the IC50 was 7.21 µM.
As for `COc1cc(C2C(C(=O)c3ccc(C)o3)=C(O)C(=O)N2c2cc(C)on2)cc(Br)c1O` (stereo not given), the IC50 is 24.7 µM.
On to `Cc1ccc(Cl)cc1NC(=O)CC(O)(C(F)(F)F)C(F)(F)F`, for which the IC50 is 3.77 µM.
Under `COc1ccc(S(=O)(=O)n2cnc3cc(C)c(C)cc32)cc1C` stands 13.6 µM.
Under `N#Cc1c(NC(=O)c2ccc(Cn3cc(Br)cn3)o2)sc2c1CCCCCC2` stands 11.5 µM; under `CN(C)c1ccc(C2C=C(c3ccc(Cl)cc3OC(F)F)Nc3ncnn32)cc1` (stereo not given), 1.95 µM.
Regarding `CCCCCn1c(SCCC(C)C)nc2c1c(=O)[nH]c(=O)n2C`, the half-inhibitory concentration (IC50) was 38 µM.
Under `CC(C)Sc1nc(NCc2ccco2)c2c3c(sc2n1)COC(C)(C)C3` stands 20.6 µM.
In the case of `COC(=O)c1c(NC(=O)CCc2ccc(C)o2)sc(C)c1C`, the half-inhibitory concentration (IC50) is 26.8 µM.
Regarding `CC1CCc2nc(NC(=O)c3cc(C(C)(C)C)nn3C)sc2C1` (stereo not given), the half-inhibitory concentration (IC50) is 12.4 µM.
With `COc1ccc2nc(SCC(=O)N(C)C3CCCCC3)c(C#N)cc2c1` the figure was 15.8 µM; with `Cc1onc(-c2ccccc2)c1C(=O)Nc1nnc(N(C)Cc2ccccc2)s1`, 23.9 µM.
Regarding `Cc1ccc2oc(C(=O)NCc3ccc4c(c3)OCO4)c(C)c2c1`, the IC50 was 11.1 µM.
For the compound `CCOc1ccc(C(=O)C2CCN(CC(=O)Nc3ccccc3N3CCOCC3)CC2)cc1`, the IC50 is 15.6 µM.
Under `CN(Cc1ccccc1)Cc1nc2c(c(=O)n(C)c(=O)n2C)n1CCCc1ccccc1` stands 14.9 µM; under `O=C(c1noc2c1CCc1ccccc1-2)N1CCc2ccccc2C1`, 6.67 µM.
With `O=C(Nc1ncc(Br)s1)C(Cc1ccccc1)n1cccc1` (stereo not given) the figure was 3.21 µM; with `NC1=NC(c2cn(-c3ccccc3)nc2-c2cccs2)n2c(nc3ccccc32)N1` (stereo not given), 16.4 µM; with `CCN(CCCNC(=O)CCc1nc(-c2ccc(C)cc2)no1)c1cccc(C)c1`, 68.8 µM.
With `CC1=C(C(=O)OCC(C)C)C(c2cc3c(cc2Br)OCO3)NC(=O)N1C` (stereo not given) the figure was 18.1 µM.
Take `c1ccc(CCc2ccccc2-c2nc(-c3cccnc3)no2)cc1`: the IC50 is 11.9 µM.
With `CCOc1ccc(NS(=O)(=O)c2ccc3[nH]cc(C(=O)NC(C)CC)c(=O)c3c2)cc1` (stereo not given) the figure was 11.1 µM; with `O=C(CSc1nnnn1C1CCCCC1)Nc1nc2c(s1)CCCC2`, 10.2 µM.
Under `Fc1ccc(CNc2nc(-c3ccco3)cc(C(F)(F)F)n2)cc1` stands 13.9 µM; under `C=C(C)COc1ccc(-c2[nH]ncc2Oc2ccccc2OC)c(O)c1`, 5.72 µM.
Under `O=C(CSc1n[nH]c(-c2ccco2)n1)N1c2ccccc2Sc2ccccc21` stands 9.51 µM; under `Cc1cc(C)c(C#N)c(SCS(=O)c2ccc(C(C)(C)C)cc2)n1` (stereo not given), 40.1 µM.
Consider `CCn1cc(C(=O)NC2CCCCC2C)c(=O)c2ccc(C)nc21` (stereo not given), for which the 50% inhibitory concentration (IC50) was 5.31 µM.
With `O=C(Nc1ccccc1N1CCCCC1)c1cccc(F)c1` the figure was 15.2 µM; with `Cc1ccc(-c2noc(CCC(=O)N3CCCc4ccccc43)n2)cc1`, 12.8 µM; with `Cc1nc2ncnn2c(N2CCN(C(c3ccccc3)c3ccccc3)CC2)c1C`, 6.96 µM.
With `Cn1c(NC(=O)c2ccccc2NC(=O)C(C)(C)C)nc2ccccc21` the figure was 9.13 µM; with `COc1ccccc1N1CCN(C(=O)c2cc(-c3ccc(C)cc3)on2)CC1`, 7.85 µM.
Regarding `Cc1ccc2c3c1C1(C(=O)N3C(C)(C)CC2C)C(C#N)=C(N)Oc2cc(O)ccc21` (stereo not given), the IC50 is 2.96 µM.
With `CC1=C(C(=O)OC2CCCCCCC2)C(c2cccc(O)c2)NC(=O)N1` (stereo not given) the figure was 12.3 µM; with `COc1ccc(-c2cc(C(=O)N3CCCc4ccccc43)no2)cc1`, 20.5 µM; with `CCOC(=O)c1c(C)oc2ccc(NS(=O)(=O)c3ccc4c5c(cccc35)C(=O)N4)cc12`, 16.3 µM.
In the case of `COc1cccc(-c2cc(C(=O)N3CCc4ccccc4C3)no2)c1`, the IC50 is 8.69 µM.
Take `Cc1nc(N2CCN(c3ccccc3)CC2)nc2c1C(=O)CCC2`: the concentration for half-maximal inhibition (IC50) is 26.6 µM.
Regarding `Clc1ccc2nc(CN3CCCc4ccccc43)cn2c1`, the IC50 is 25.8 µM.
